Test results taken from ChEMBL document CHEMBL1136886, “Optimization of benzimidazole series as opioid receptor-like 1 (ORL1) antagonists: SAR study directed toward improvement of selectivity over hERG activity” (Bioorg Med Chem Lett, 2009).
pIC50: −log10 of the molar value.

What was measured:
Nociceptin receptor [1] = molecular target: T1, Nociceptin receptor (Homo sapiens, UniProt P41146); experiment: Displacement of [125I]Tyr14-NC/OFQ from human ORL1 receptor
Outline: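 Membrane fractions of CHO cells expressing human ORL1; binding affinity from displacement of radioligand [125I]Tyr14-NC/OFQ.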

[2] = molecular target: Voltage-gated inwardly rectifying potassium channel KCNH2 (Homo sapiens, UniProt Q12809); experiment: Displacement of [35S]MK499 from human ERG expressed in HEK293 cells
Voltage-gated inwardly rectifying potassium channel KCNH2, sequence (Q12809 whole entry): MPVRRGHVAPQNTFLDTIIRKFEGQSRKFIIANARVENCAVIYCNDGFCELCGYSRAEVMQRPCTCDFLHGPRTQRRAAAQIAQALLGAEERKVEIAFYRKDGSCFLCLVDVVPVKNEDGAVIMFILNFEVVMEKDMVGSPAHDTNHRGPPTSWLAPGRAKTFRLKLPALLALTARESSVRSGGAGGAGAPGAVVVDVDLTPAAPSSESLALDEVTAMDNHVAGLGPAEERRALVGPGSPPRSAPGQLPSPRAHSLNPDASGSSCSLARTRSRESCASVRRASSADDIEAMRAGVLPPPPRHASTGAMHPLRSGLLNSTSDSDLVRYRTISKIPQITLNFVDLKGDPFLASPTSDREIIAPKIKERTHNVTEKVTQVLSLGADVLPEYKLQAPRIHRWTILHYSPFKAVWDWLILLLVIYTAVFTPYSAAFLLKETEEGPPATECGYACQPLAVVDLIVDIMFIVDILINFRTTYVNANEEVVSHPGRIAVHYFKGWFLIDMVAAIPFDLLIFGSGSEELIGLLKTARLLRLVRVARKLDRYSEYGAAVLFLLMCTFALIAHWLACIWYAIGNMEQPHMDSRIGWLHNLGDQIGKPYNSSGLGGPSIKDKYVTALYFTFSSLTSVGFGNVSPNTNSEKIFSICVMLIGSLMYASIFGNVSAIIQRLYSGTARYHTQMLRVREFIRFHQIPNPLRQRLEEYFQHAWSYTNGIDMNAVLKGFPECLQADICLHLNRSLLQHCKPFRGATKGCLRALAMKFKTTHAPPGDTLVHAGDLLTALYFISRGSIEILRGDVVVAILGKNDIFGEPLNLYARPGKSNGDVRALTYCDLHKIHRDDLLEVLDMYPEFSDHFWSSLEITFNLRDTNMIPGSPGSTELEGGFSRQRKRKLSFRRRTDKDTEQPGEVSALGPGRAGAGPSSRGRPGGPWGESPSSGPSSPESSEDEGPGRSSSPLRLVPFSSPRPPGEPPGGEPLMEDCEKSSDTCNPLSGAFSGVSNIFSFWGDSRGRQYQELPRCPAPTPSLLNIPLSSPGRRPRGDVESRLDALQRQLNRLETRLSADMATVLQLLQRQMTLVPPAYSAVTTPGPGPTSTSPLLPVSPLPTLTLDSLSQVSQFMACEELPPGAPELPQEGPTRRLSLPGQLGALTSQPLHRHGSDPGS

Nociceptin receptor [3] = molecular target: T1, Nociceptin receptor; experiment: Antagonist activity at ORL1 receptor expressed in CHO cells assessed as inhibition of NC/OFQ-stimulated [35S]GTPgammaS binding; assay type: functional, cell-based
Outline: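 Membrane fractions of CHO cells expressing ORL1 used; functional activity measured by [35S]GTPγS binding to G proteins.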

[4] = Lipophilicity, log D at pH 7.4 by shake-flask method; assay type: physicochemical; settings: buffer
Mu-type opioid receptor = Mu-type opioid receptor (Homo sapiens, UniProt P35372); experiment: Displacement of [3H]diprenorphin from human cloned mu opioid receptor expressed in CHO cells; assay type: cell-based
Mu-type opioid receptor, sequence (P35372 whole entry): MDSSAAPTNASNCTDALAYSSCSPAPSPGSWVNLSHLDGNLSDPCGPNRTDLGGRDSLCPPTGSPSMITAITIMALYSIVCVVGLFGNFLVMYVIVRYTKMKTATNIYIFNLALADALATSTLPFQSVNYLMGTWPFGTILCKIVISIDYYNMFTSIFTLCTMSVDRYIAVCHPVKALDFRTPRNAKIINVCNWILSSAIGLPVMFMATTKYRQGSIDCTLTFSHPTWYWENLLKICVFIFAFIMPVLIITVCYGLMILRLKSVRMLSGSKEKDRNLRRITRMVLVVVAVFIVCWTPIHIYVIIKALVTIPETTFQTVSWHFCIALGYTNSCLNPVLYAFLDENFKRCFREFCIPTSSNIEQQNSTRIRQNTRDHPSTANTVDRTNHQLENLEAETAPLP

[5] = molecular target: Kappa-type opioid receptor (Homo sapiens, UniProt P41145); experiment: Displacement of [3H]U69593 from human cloned kappa opioid receptor expressed in CHO cells; assay type: cell-based
Kappa-type opioid receptor, sequence (P41145 whole entry): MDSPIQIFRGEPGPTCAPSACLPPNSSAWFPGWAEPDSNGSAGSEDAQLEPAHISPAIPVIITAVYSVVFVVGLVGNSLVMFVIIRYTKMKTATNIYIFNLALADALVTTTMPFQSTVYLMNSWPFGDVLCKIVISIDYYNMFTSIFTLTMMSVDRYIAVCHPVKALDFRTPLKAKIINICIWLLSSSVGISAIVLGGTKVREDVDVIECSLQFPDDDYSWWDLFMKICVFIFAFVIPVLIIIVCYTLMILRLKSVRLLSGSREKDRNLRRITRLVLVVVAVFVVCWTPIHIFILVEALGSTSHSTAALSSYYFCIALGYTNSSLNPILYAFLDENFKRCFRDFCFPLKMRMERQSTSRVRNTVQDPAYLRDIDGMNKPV

T1 sequence (P41146 whole entry): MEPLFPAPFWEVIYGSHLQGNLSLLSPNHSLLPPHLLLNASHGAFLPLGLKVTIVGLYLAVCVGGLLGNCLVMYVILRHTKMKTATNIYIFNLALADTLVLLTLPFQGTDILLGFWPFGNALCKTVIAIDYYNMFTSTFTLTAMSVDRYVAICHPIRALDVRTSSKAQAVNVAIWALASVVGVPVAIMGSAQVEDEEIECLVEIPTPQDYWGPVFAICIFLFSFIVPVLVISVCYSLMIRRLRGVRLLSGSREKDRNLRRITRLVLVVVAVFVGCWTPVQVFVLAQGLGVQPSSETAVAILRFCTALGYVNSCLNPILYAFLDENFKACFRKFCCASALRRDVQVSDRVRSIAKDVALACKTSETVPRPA

| Structure (SMILES) | pIC50 (Nociceptin receptor [1]) | pIC50 [2] | pIC50 (Nociceptin receptor [3]) | logD [4] | pIC50 (Mu-type opioid receptor) | pIC50 [5] |
| --- | --- | --- | --- | --- | --- | --- |
| C[C@@H]1CN(CC(F)F)CCN1c1cc2[nH]c(SC(C)(C)C)nc2cc1Cl | 7.64 | < 5.00 | – | – | – | – |
| CCN1CCN(c2cc3[nH]c(SC(C)(C)C)nc3cc2Cl)CC1 | 7.66 | – | – | – | – | – |
| CCN1CCN(c2cc3[nH]c(SC(C)(C)CCNC(=O)OC)nc3cc2Cl)CC1 | 7.68 | – | 8.07 | – | – | – |
| CCOC(=O)N1CCC(C)(Sc2nc3cc(Cl)c(N4CCN(CC)CC4)cc3[nH]2)CC1 | 8.37 | – | 8.96 | – | – | – |
| CCN1CCN(c2cc3[nH]c(S[C@]4(C)CC[C@@H](c5nc(C)no5)CC4)nc3cc2Cl)CC1 | 8.77 | – | 9.04 | 3.8 | – | – |
| C[C@@H]1CN(CC#N)CCN1c1cc2[nH]c(SC(C)(C)C)nc2cc1Cl | 7.21 | – | – | – | – | – |
| CCN1CCN(c2cc3[nH]c(S[C@]4(C)CC[C@@H](c5nnn(C)n5)CC4)nc3cc2Cl)CC1 | 8.66 | – | 9.05 | 3.1 | – | – |
| C[C@@H]1CN(CCC#N)CCN1c1cc2[nH]c(SC(C)(C)C)nc2cc1Cl | 7.57 | < 5.00 | 8.19 | – | – | – |
| CCN1CCN(c2cc3[nH]c(S[C@]4(C)CC[C@@H](N(C)C(C)=O)CC4)nc3cc2Cl)CC1 | 9.09 | – | 8.89 | 2.7 | 6.08 | 6.80 |
| CCN1CCN(c2cc3[nH]c(S[C@]4(C)CC[C@@H](NS(C)(=O)=O)CC4)nc3cc2Cl)CC1 | 8.68 | < 5.00 | 8.74 | 2.5 | – | – |
| CCN1CCN(c2cc3[nH]c(S[C@]4(C)CC[C@@H](c5nnco5)CC4)nc3cc2Cl)CC1 | 8.96 | – | 9.23 | – | – | – |
| CCN1CCN(c2cc3[nH]c(S[C@]4(C)CC[C@@H](c5nnc(C)o5)CC4)nc3cc2Cl)CC1 | 8.74 | – | 8.15 | – | – | – |
| C[C@@H]1CN(CC(F)(F)F)CCN1c1cc2[nH]c(SC(C)(C)C)nc2cc1Cl | 6.20 | – | – | – | – | – |
| CCN1CCN(c2cc3[nH]c(S[C@]4(C)CC[C@@H](NC(C)=O)CC4)nc3cc2Cl)CC1 | 8.72 | < 5.00 | 8.96 | 2.5 | – | – |
| CCN1CCN(c2cc3[nH]c(S[C@]4(C)CC[C@H](NC(=O)OC)CC4)nc3cc2Cl)CC1 | 8.02 | 5.82 | 8.68 | – | – | – |
| CCN1CCN(c2cc3[nH]c(S[C@]4(C)CC[C@@H](NC(=O)OC)CC4)nc3cc2Cl)CC1 | 8.62 | 5.46 | 9.14 | 3.4 | – | – |
| CCN1CCN(c2cc3[nH]c(S[C@]4(C)CC[C@@H](C(=O)NC)CC4)nc3cc2Cl)CC1 | 9.00 | < 5.00 | 8.96 | – | – | – |
| CCN1CCN(c2cc3[nH]c(SC(C)(C)C)nc3cc2Cl)[C@H](C)C1 | 8.04 | 6.00 | 8.54 | – | – | – |
| CCN1CCN(c2cc3[nH]c(S[C@]4(C)CC[C@@H](S(C)(=O)=O)CC4)nc3cc2Cl)CC1 | 8.16 | < 5.00 | 8.40 | – | – | – |
| C[C@@H]1CN(CCO)CCN1c1cc2[nH]c(SC(C)(C)C)nc2cc1Cl | – | 5.80 | – | – | – | – |
| CCN1CCN(c2cc3[nH]c(S[C@]4(C)CC[C@@H](N5CCCC5=O)CC4)nc3cc2Cl)CC1 | 8.85 | < 5.00 | 9.26 | 2.9 | – | – |
| CCN1CCN(c2cc3[nH]c(S[C@]4(C)CC[C@@H](c5nnnn5C)CC4)nc3cc2Cl)CC1 | 8.13 | – | 8.43 | 2.3 | – | – |
| CC(=O)CN1CCN(c2cc3[nH]c(SC(C)(C)C)nc3cc2Cl)C(C)C1 (racemic) | – | < 5.00 | 7.39 | – | – | – |
| CCN1CCN(c2cc3[nH]c(SC4(C)CCC(NC(=O)OC)C4)nc3cc2Cl)CC1 (racemic) | – | – | 7.34 | – | – | – |
